Test results as given in ChEMBL document CHEMBL1817572, “New, potent, selective, and short-acting peptidic V1a receptor agonists” (J Med Chem, 2011).
Bridge positions count the residues as written; N and C are the ends. Square brackets hold non-standard residues; d marks the D form. Peptide text beside a SMILES is read from it. Ala(2-furyl) = N[C@@H](Cc1ccco1)C(=O)O; Orn(iPr) = CC(C)NCCC[C@H](N)C(=O)O; 2Thi = N[C@@H](Cc1cccs1)C(=O)O; Aad = N[C@@H](CCCC(=O)O)C(=O)O; Cha = N[C@@H](CC1CCCCC1)C(=O)O; Orn = NCCC[C@H](N)C(=O)O; Dab = NCC[C@H](N)C(=O)O

Tests used:
[1] = target: Vasopressin V1a/V2 (Homo sapiens) (UniProt P30518+P37288); test: Selectivity ratio of EC50 for human vasopressin V2 receptor to EC50 for human vasopressin V1a receptor
Chain of Vasopressin V1a/V2 (Homo sapiens) (P30518 whole entry, looked up): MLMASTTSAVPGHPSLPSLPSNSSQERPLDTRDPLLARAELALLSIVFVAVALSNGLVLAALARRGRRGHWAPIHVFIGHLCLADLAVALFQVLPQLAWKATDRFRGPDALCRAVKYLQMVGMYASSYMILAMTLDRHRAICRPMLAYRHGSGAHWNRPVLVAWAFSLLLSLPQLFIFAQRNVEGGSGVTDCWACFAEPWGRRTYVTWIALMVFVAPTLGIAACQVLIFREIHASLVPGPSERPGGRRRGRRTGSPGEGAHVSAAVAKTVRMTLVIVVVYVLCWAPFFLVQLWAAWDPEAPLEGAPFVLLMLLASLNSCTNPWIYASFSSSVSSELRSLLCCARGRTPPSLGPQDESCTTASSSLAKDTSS
Chain of Vasopressin V1a/V2 (Homo sapiens) (P37288 whole entry, looked up): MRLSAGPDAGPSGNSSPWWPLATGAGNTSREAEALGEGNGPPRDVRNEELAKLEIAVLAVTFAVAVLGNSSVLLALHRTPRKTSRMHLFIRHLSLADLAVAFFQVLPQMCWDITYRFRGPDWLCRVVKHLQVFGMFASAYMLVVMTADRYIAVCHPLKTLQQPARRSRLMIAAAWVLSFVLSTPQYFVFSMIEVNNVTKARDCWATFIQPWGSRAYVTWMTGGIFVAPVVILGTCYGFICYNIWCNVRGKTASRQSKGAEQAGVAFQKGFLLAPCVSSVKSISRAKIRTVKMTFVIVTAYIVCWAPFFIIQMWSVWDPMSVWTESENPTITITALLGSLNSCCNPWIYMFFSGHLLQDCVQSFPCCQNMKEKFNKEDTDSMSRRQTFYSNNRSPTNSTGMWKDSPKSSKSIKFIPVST

Vasopressin V1a receptor [2] = target: T1, Vasopressin V1a receptor (Homo sapiens, UniProt P37288); test: Agonist activity at recombinant human vasopressin V1a receptor expressed in HEK293 cells by luciferase reporter gene assay; format: functional, cell-based; details: read-out: EC50
Target sequence in this assay (P37288 whole entry): as the sequence (P37288 whole entry, looked up) above

Vasopressin V1b receptor = target: T2, Vasopressin V1b receptor (Homo sapiens, UniProt P47901); test: Agonist activity at recombinant human vasopressin V1b receptor expressed in Flp-In-293 cells by luciferase reporter gene assay; format: functional, cell-based; details: read-out: EC50
T2 sequence (P47901 whole entry): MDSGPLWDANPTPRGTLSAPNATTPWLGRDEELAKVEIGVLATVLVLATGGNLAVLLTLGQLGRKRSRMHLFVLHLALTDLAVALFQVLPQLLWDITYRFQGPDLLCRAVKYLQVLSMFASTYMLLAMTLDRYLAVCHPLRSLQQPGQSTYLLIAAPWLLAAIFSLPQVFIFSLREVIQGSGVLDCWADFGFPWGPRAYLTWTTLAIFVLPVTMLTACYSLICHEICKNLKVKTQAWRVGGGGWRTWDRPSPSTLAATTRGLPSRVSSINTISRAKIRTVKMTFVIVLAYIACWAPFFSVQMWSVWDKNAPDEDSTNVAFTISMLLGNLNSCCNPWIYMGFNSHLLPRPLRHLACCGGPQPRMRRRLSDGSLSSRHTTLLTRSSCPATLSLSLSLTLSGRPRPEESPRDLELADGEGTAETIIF
How it was run: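 Reporter gene assays in HEK293 cells transiently cotransfected with V1a (human or rat) or human V2 receptor vector plus NFAT-luciferase (V1a) or CRE-luciferase (V2) reporter; V1b in Flp-In-293 stably expressing receptor, OT in CHO-K1 stably expressing receptor, both transiently transfected with NFAT-luciferase. Two days post-transfection, peptides added for 5 h at 37 °C, lysis with luciferin, luminescence read.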

Vasopressin V2 receptor [3] = target: T3, Vasopressin V2 receptor (Homo sapiens, UniProt P30518); test: Agonist activity at recombinant human vasopressin V2 receptor expressed in HEK293 cells by luciferase reporter gene assay; format: functional, cell-based; details: read-out: EC50
T3 sequence (P30518 whole entry): as the sequence (P30518 whole entry, looked up) above

Oxytocin receptor = target: T4, Oxytocin receptor (Homo sapiens, UniProt P30559); test: Agonist activity at human OT receptor expressed in CHO-K1 cells by luciferase reporter gene assay; format: functional, cell-based
T4 sequence (P30559 whole entry): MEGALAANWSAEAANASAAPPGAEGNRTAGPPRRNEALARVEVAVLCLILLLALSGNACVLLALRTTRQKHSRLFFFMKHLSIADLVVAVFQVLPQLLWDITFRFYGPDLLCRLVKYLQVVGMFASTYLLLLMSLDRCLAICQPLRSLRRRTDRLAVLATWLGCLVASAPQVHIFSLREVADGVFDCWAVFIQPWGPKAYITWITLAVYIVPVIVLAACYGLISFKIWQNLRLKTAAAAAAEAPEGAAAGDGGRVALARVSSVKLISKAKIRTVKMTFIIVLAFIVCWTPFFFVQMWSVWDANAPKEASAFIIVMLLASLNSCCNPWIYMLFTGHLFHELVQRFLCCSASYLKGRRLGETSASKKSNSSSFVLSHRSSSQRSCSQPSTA

Homo sapiens [4] = organism: Homo sapiens; test: Selectivity ratio of EC50 for human vasopressin V1b receptor to EC50 for human vasopressin V1a receptor
Homo sapiens [5] = organism: Homo sapiens; test: Selectivity ratio of EC50 for human oxytocin receptor to EC50 for human vasopressin V1a receptor
Vasopressin V1a receptor [6] = target: Vasopressin V1a receptor (Rattus norvegicus, UniProt P30560); test: Agonist activity at recombinant rat vasopressin V1a receptor expressed in HEK293 cells by luciferase reporter gene assay; format: functional, cell-based; details: read-out: EC50
Chain of Vasopressin V1a receptor (Rattus norvegicus, UniProt P30560) (P30560 whole entry): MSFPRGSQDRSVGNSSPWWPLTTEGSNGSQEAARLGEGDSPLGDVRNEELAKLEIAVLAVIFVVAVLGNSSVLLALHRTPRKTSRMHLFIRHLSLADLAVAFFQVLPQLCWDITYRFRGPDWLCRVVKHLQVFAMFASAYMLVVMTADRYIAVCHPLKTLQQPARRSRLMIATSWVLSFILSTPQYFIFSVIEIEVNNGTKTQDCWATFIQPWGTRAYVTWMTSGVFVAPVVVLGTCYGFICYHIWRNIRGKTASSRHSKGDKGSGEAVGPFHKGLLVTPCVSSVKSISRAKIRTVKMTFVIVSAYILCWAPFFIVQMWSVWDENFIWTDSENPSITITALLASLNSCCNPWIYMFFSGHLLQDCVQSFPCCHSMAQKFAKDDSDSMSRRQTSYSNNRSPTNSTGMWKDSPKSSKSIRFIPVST

Rattus norvegicus [7] = test: Vasoconstriction in Wistar rat assessed as assessed as decay in vasopressive duration of action at 2 nmol/kg, iv bolus measured over 10 sec interval; format: functional
How it was run: (§1)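 Fasted male Wistar rats (206–340 g) under isoflurane, then thiobutabarbital 150 mg/kg ip, ventilated, 37–38 °C, with carotid pressure and jugular dosing. Dibenamine 1.8 mg/rat iv pretreatment. Sequence: iv boluses (0.5 mL/kg) of heparinized vehicle, then two reference doses of 0.1 nmol/kg, then two test doses; one matches the reference diastolic pressure rise. Relative duration = reference decay rate / test decay rate; mean ± SEM.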

Vasopressin V1a receptor [8] = target: T1, Vasopressin V1a receptor; test: Partial agonist activity at recombinant human vasopressin V1a receptor expressed in HEK293 cells by luciferase reporter gene assay; format: functional, cell-based
How it was run: (§2)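 Same luciferase reporter systems (OT in stable CHO-K1, V1b in stable Flp-In-293, each with transient NFAT-luciferase; V1a in HEK293 with NFAT-luciferase, V2 in HEK293 with CRE-luciferase). Peptides added for 5 h at 37 °C two days post-transfection, luminescence read. Partial agonism means efficacy <70%.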
Target sequence in this assay (P37288 whole entry, looked up): as the sequence (P37288 whole entry, looked up) above

Vasopressin V2 receptor [9] = target: T3, Vasopressin V2 receptor; test: Partial agonist activity at recombinant human vasopressin V2 receptor expressed in HEK293 cells by luciferase reporter gene assay; format: functional, cell-based; how it was run: as §2
Rattus norvegicus [10] = test: Vasoconstriction in Wistar rat assessed as assessed as decay in vasopressive duration of action at 0.6 nmol/kg, iv bolus measured over 10 sec interval; format: functional; how it was run: as §1
Rattus norvegicus [11] = test: Vasoconstriction in Wistar rat assessed as decay in vasopressive duration of action at 1 nmol/kg, iv bolus measured over 10 sec interval; format: functional; how it was run: as §1
Rattus norvegicus [12] = test: Vasoconstriction in Wistar rat assessed as assessed as decay in vasopressive duration of action at 0.1 nmol/kg, iv bolus measured over 10 sec interval; format: functional

SMILES	Ratio EC50 [1]	EC50 (Vasopressin V1a receptor [2])	EC50 (Vasopressin V1b receptor)	EC50 (Vasopressin V2 receptor [3])	EC50 (Oxytocin receptor; cho-k1, read-out: EC50)	EC50 (Oxytocin receptor; read-out: pEC50 (converted))	Ratio EC50 (Homo sapiens [4])	Ratio EC50 (Homo sapiens [5])	EC50 (Vasopressin V1a receptor [6])	Time (Rattus norvegicus [7])	Efficacy (Vasopressin V1a receptor [8])	Efficacy (Vasopressin V2 receptor [9])	EC50 (Oxytocin receptor; read-out: EC50)	Time (Rattus norvegicus [10])	Time (Rattus norvegicus [11])	Time (Rattus norvegicus [12])
CC[C@H](C)[C@@H]1NC(=O)[C@H](Cc2ccccc2)NC(=O)[C@@H](N)CSSC[C@@H](C(=O)N2CCC[C@H]2C(=O)N[C@@H](CCCN)C(=O)NCC(N)=O)NC(=O)[C@H](CC(N)=O)NC(=O)[C@H](CCCC(N)=O)NC1=O (H-CFI[Aad](NH2)NCP[Orn]G-NH2; disulfide 1-6)	1700	0.0009 µM	0.046 µM	1.6 µM	> 10 µM	> 10 µM	51	> 11000	0.00034 µM	3.4 unitless ratio	< 70%	< 70%	–	–	–	–
CC[C@H](C)[C@@H]1NC(=O)[C@H](Cc2cccs2)NC(=O)[C@@H](N)CSSC[C@@H](C(=O)N2CCC[C@H]2C(=O)N[C@@H](CCCNC(C)C)C(=O)NCC(N)=O)NC(=O)[C@H](CC(N)=O)NC(=O)[C@H](CCC(N)=O)NC1=O (H-C[2Thi]IQNCP[Orn(iPr)]G-NH2; disulfide 1-6)	560	0.00069 µM	0.37 µM	0.39 µM	–	–	530	150	0.00032 µM	–	–	< 70%	0.11 µM	2.7 unitless ratio	–	–
CC[C@H](C)[C@@H]1NC(=O)[C@H](Cc2ccco2)NC(=O)[C@@H](N)CSSC[C@@H](C(=O)N2CCC[C@H]2C(=O)N[C@@H](CCCNC(C)C)C(=O)NCC(N)=O)NC(=O)[C@H](CC(N)=O)NC(=O)[C@H](CCC(N)=O)NC1=O (H-C[Ala(2-furyl)]IQNCP[Orn(iPr)]G-NH2; disulfide 1-6)	360	0.0026 µM	0.57 µM	0.95 µM	–	–	210	100	0.00062 µM	–	–	–	0.26 µM	–	1.5 unitless ratio	–
CC[C@H](C)[C@@H]1NC(=O)[C@H](CC2CCCCC2)NC(=O)[C@@H](N)CSSC[C@@H](C(=O)N2CCC[C@H]2C(=O)N[C@@H](CCN)C(=O)NCC(N)=O)NC(=O)[C@H](CC(N)=O)NC(=O)[C@H](CCC(N)=O)NC1=O (H-C[Cha]IQNCP[Dab]G-NH2; disulfide 1-6)	3000	0.00025 µM	0.008 µM	0.76 µM	> 10 µM	> 10 µM	32	> 40000	0.0021 µM	3.1 unitless ratio	–	–	–	–	–	–
NCCC[C@H](NC(=O)[C@@H]1CCCN1C(=O)[C@@H]1CSSC[C@H](N)C(=O)N[C@@H](Cc2ccc(O)cc2)C(=O)N[C@@H](Cc2ccccc2)C(=O)N[C@@H](CCC(N)=O)C(=O)N[C@@H](CC(N)=O)C(=O)N1)C(=O)NCC(N)=O [ORNIPRESSIN]	–	–	0.0075 µM	–	–	–	–	–	–	–	–	–	0.071 µM	–	–	1.1 unitless ratio
N=C(N)NCCC[C@H](NC(=O)[C@@H]1CCCN1C(=O)[C@@H]1CSSC[C@H](N)C(=O)N[C@@H](Cc2ccc(O)cc2)C(=O)N[C@@H](Cc2ccccc2)C(=O)N[C@@H](CCC(N)=O)C(=O)N[C@@H](CC(N)=O)C(=O)N1)C(=O)NCC(N)=O [VASOPRESSIN]	–	–	–	–	–	–	–	–	–	–	–	–	–	–	–	1 unitless ratio
